Measured values: ChEMBL document CHEMBL1667727, “Sesquiterpenes from Chloranthus japonicus” (J Nat Prod, 2011)
pIC50: −log10 of the molar value.

Columns and labels:
Type in all cases: functional, cell-based
HepG2 = test: Cytotoxicity against human HepG2 cells by MTT assay
Outline: (§1)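 In vitro cytotoxicity testing against a panel of eight cultured human tumor lines. Tissue origins: Lovo (colorectal cancer), Hepg2 (hepatoma), OSRC-2 (renal carcinoma), A549 (lung epithelial carcinoma), SKOV3 (ovarian carcinoma), HeLa (cervical cancer), MCF-7 (breast cancer) and SGC-7901 (gastric adenocarcinoma).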

OS-RC-2 = test: Cytotoxicity against human OS-RC2 cells by MTT assay; outline: as §1
A549 = test: Cytotoxicity against human A549 cells by MTT assay; outline: as §1
SK-OV-3 = test: Cytotoxicity against human SKOV3 cells by MTT assay; outline: as §1
HeLa = test: Cytotoxicity against human HeLa cells by MTT assay; outline: as §1
MCF7 = test: Cytotoxicity against human MCF7 cells by MTT assay; outline: as §1
SGC-7901 = test: Cytotoxicity against human SGC7901 cells by MTT assay; outline: as §1
LoVo = test: Cytotoxicity against human LoVo cells by MTT assay; outline: as §1

Measured: pIC50

C=C1[C@H]2C[C@H]2[C@]2(C)C[C@]3(O[C@@H]4O[C@H](CO)[C@@H](O)[C@H](O)[C@H]4O)OC(=O)C(C)=C3C[C@@H]12 [CHLORAJAPOSIDE]
< 5.00: all assays above

C/C=C(\C)C(=O)OC[C@@]1(O)C2[C@@H](O)C3=C(COC(=O)CCC(=O)OC)C(=O)O[C@@]34[C@@H]3C5=C(C[C@H]4[C@@]2(C)[C@@H]2C[C@@H]21)[C@H]1C[C@H]1[C@]5(C)[C@@H](O)C(=O)/C3=C(/C)C(=O)OC (some centres undefined) [CHLORAJAPONOL]
< 5.00: all assays above

CC1=C2C[C@@H]3[C@@](C)(C[C@]2(O)OC1=O)[C@H](O)CC[C@@]3(C)O [CHLORAEUDOLIDE]
< 5.00: all assays above

CC1=C2CC3=C(CO)[C@H]4C[C@H]4[C@]3(C)C[C@@H]2OC1=O [CHLORAJAPOLIDE C]
< 5.00: all assays above

CC1=C2[C@H](O)C3=C(C=O)[C@H]4C[C@H]4[C@]3(C)C[C@@H]2OC1=O [CHLORAJAPOLIDE A]
< 5.00: all assays above

CC1=C2C[C@@H]3[C@@](C)(C[C@@H]2OC1=O)[C@@H]1C[C@@H]1[C@]3(O)CO [CHLORAJAPOLIDE D]
< 5.00: all assays above

CO[C@@]12OC(=O)C(CO)=C1C[C@H]1[C@H](COC(C)=O)[C@H]3C[C@H]3[C@]1(C)[C@@H]2O [CHLORAJAPOLIDE E]
< 5.00: all assays above

CC1=C2[C@@H]3O[C@H](O)C4=C3[C@@](C)(C[C@@H]2OC1=O)[C@@H]1C[C@H]41 [CHLORAJAPOLIDE B]
< 5.00: all assays above
